pIC50: −log10 of the molar value. Converted amounts (≈) assume the structure as drawn. The source made the active and inactive calls.
Tests used:
[1] = system: NCI-H460; assay: Induction of apoptosis in human NCI-H460 cells assessed as live cells at 25 uM after 72 hrs by annexin-V/propidium iodide staining-based flow cytometric analysis (reference value: 98.3%); assay type: functional
[2] = system: NCI-H460; assay: Cytotoxicity against human NCI-H460 cells after 72 hrs by MTT assay; assay type: functional, cell-based; details: NCI-H460, 72 h
Outline: (§1)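 Seeding in 96-well plates at 1000 (NCI-H460), 2000 (NCI-H460/R) or 4000 (HaCaT) cells/well, treated after 24 h for 72 h. MTT at 0.4 mg/mL final, 4 h at 37 °C. Formazan dissolved in DMSO, absorbance read at 540 nm. Inhibition % = (1 − A treated/A untreated)×100. IC30 and IC50 obtained by linear regression.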

[3] = system: NCI-H460; assay: Induction of superoxide anion generation in multidrug resistant human NCI-H460 cells at 25 uM after 72 hrs by DHE staining-based flow cytometric analysis relative to control; assay type: functional, cell-based
Outline: (§2)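 Seeded as for cell death (50,000 or 100,000 cells/well), treated 72 h at 25 µM, with CDDP 5 µM as control. Adherent cells trypsinized and loaded with 1 µM DHE for 30 min at 37 °C in the dark, then washed twice in PBS. Flow cytometry at ex 488/em 585 nm (FL2-H). Mean fluorescence intensity corrected for autofluorescence and compared with untreated control.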

[4] = system: NCI-H460; assay: Induction of apoptosis in human NCI-H460 cells assessed as dead cells at 25 uM after 72 hrs by annexin-V/propidium iodide staining-based flow cytometric analysis (reference value: 1.2%); assay type: functional
[5] = Selectivity ratio of IC30/IC50 for human HaCaT cells to IC30/IC50 for human NCI-H460 cells; assay type: ADME, cell-based; details: HaCaT cells versus NCI-H460 cells
Outline: (§3)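 Fold threshold of 1.5 used to call selectivity to cancer cells, resistance, or selectivity to MDR cells.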

[6] = system: NCI-H460; assay: Induction of apoptosis in multidrug resistant human NCI-H460 cells assessed as early apoptotic cells at 25 uM after 72 hrs by annexin-V/propidium iodide staining-based flow cytometric analysis (reference value: 1.1%); assay type: functional
[7] = system: NCI-H460; assay: Induction of apoptosis in multidrug resistant human NCI-H460 cells assessed as live cells at 25 uM after 72 hrs by annexin-V/propidium iodide staining-based flow cytometric analysis (reference value: 96.4%); assay type: functional
[8] = system: NCI-H460; assay: Induction of superoxide anion generation in human NCI-H460 cells at 25 uM after 72 hrs by DHE staining-based flow cytometric analysis relative to control; assay type: functional, cell-based; outline: as §2
[9] = system: HaCaT; assay: Induction of apoptosis in human HaCaT cells assessed as dead cells at 25 uM after 72 hrs by annexin-V/propidium iodide staining-based flow cytometric analysis (reference value: 2.8%); assay type: cell-based
[10] = system: HaCaT; assay: Induction of apoptosis in human HaCaT cells assessed as early apoptotic cells at 25 uM after 72 hrs by annexin-V/propidium iodide staining-based flow cytometric analysis (reference value: 0.2%); assay type: cell-based
[11] = Selectivity ratio of IC30/IC50 for human HaCaT cells to IC30/IC50 for multidrug resistant human NCI-H460 cells; assay type: ADME, cell-based; details: HaCaT cells versus multidrug resistant NCI-H460 cells; outline: as §3
[12] = system: HaCaT; assay: Cytotoxicity against human HaCaT cells after 72 hrs by MTT assay; assay type: cell-based; details: for pIC50: Homo sapiens, HaCaT; for IC30: human, hacat; outline: as §1
[13] = system: NCI-H460; assay: Induction of apoptosis in multidrug resistant human NCI-H460 cells assessed as dead cells at 25 uM after 72 hrs by annexin-V/propidium iodide staining-based flow cytometric analysis (reference value: 1.5%); assay type: functional
[14] = Induction of apoptosis in human HaCaT cells assessed as live cells at 25 uM after 72 hrs by annexin-V/propidium iodide staining-based flow cytometric analysis (reference value: 96.8%); assay type: cell-based; details: read-out: Activity
[15] = system: NCI-H460; assay: Induction of apoptosis in human NCI-H460 cells assessed as early apoptotic cells at 25 uM after 72 hrs by annexin-V/propidium iodide staining-based flow cytometric analysis (reference value: 0.3%); assay type: functional
[16] = system: HaCaT; assay: Induction of apoptosis in human HaCaT cells assessed as late apoptotic/necrotic cells at 25 uM after 72 hrs by annexin-V/propidium iodide staining-based flow cytometric analysis (reference value: 0.2%); assay type: cell-based
[17] = system: NCI-H460; assay: Cytotoxicity against multidrug resistant human NCI-H460 cells after 72 hrs by MTT assay; assay type: functional, cell-based; details: NCI-H460, 72 h; outline: as §1
[18] = system: NCI-H460; assay: Induction of apoptosis in multidrug resistant human NCI-H460 cells assessed as late apoptotic/necrotic cells at 25 uM after 72 hrs by annexin-V/propidium iodide staining-based flow cytometric analysis (reference value: 1%); assay type: functional
[19] = system: NCI-H460; assay: Induction of apoptosis in human NCI-H460 cells assessed as late apoptotic/necrotic cells at 25 uM after 72 hrs by annexin-V/propidium iodide staining-based flow cytometric analysis (reference value: 0.2%); assay type: functional
[20] = system: Saccharomyces cerevisiae; assay: Antifungal activity against Saccharomyces cerevisiae ATCC 9763 by broth microdilution method; assay type: functional
Outline: (§4)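 Broth microdilution per NCCLS. Compounds dissolved in DMSO as 10 mg/mL stock, diluted in Mueller Hinton broth (bacteria) or Sabouraud dextrose broth (fungi). Amikacin served as the positive control for bacteria and nystatin for fungi.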

[21] = system: HaCaT; assay: Induction of mitochondrial membrane potential depolarization in human HaCaT cells at 25 uM after 15 mins by JC1-staining-based flow cytometric analysis; assay type: cell-based; details: 0.25 h
Outline: (§5)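 Cells treated with 25 µM compound, with CDDP 5 µM as control. Stained with JC-1 for 15 min at 37 °C in a CO2 incubator, washed twice in assay buffer and resuspended in PBS. Flow cytometry read red aggregate (FL2-H) versus green monomer (FL1-H) fluorescence. Live cells were also imaged by fluorescence microscopy.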

[22] = system: NCI-H460; assay: Induction of mitochondrial membrane potential depolarization in human NCI-H460 cells at 25 uM after 15 mins by JC1-staining-based flow cytometric analysis; assay type: functional, cell-based; outline: as §5
[23] = system: Aspergillus brasiliensis; assay: Antifungal activity against Aspergillus brasiliensis ATCC 16404 by broth microdilution method; assay type: functional; outline: as §4
[24] = system: HaCaT; assay: Induction of superoxide anion generation in human HaCaT cells at 25 uM after 72 hrs by DHE staining-based flow cytometric analysis relative to control; assay type: cell-based; outline: as §2
[25] = system: Candida albicans; assay: Antifungal activity against Candida albicans ATCC 10231 by broth microdilution method; assay type: functional; outline: as §4
[26] = system: NCI-H460; assay: Induction of mitochondrial membrane potential depolarization in multidrug resistant human NCI-H460 cells at 25 uM after 15 mins by JC1-staining-based flow cytometric analysis; assay type: functional, cell-based; outline: as §5
[27] = system: NCI-H460; assay: Selectivity ratio of IC30/IC50 for human NCI-H460 cells to IC30/IC50 for multidrug resistant human NCI-H460 cells; assay type: functional; outline: as §3

Row | Compound | Activity [1] [%] | IC30 [2] [µM] | pIC50 [2] | Activity [3] | Activity [4] [%] | selectivity ratio [5] | Activity [6] [%] | Activity [7] [%] | Activity [9] [%] | Activity [10] [%] | pIC50 [12] | IC30 [12] [µM] | Activity [13] [%] | viability at 72 h, 25 µM [14] [%] | Activity [15] [%] | Activity [16] [%] | IC30 [17] [µM] | pIC50 [17] | Activity [18] [%] | Activity [19] [%] | also measured
1 | CC1=CCC[C@H]2[C@](C)(CC3=CC(=O)C=CC3=O)[C@@H](C)CC[C@]12C [AVARONE] | 74 | 36 | 4.08 | Active | 6.3 | ≤ 1.5 | 2.6 | 65.8 | 9.1 | 2.5 | 4.43 | 16 | 8.9 | 78.3 | 3.4 | 10.1 | 10 | 4.62 | 22.7 | 16.3 | Activity [8]: Active; selectivity ratio [11]: ≤ 1.5
2 | CCCCCCCCNC1=CC(=O)C=C(C(C)(C)C)C1=O | 54.9 | 5 | 4.70 | Active | 42 | ≤ 1.5 | 0.1 | 61.4 | 19.8 | 0.6 | 4.52 | 18 | 36.4 | 77 | 0.2 | 2.6 | 8 | 4.68 | 2.1 | 2.9 | MIC [20]: 539 µM (≈ 157 µg/mL); Activity [21]: Non-toxic; Activity [8]: inactive; Activity [22]: Active; selectivity ratio [11]: ≤ 1.5; MIC [23]: 2150 µM (≈ 626 µg/mL); Activity [24]: Non-toxic; MIC [25]: 67 µM (≈ 19.5 µg/mL); Activity [26]: Active
3 | CCCCCCCCNC1=CC(=O)C=C(C[C@]2(C)[C@@H](C)CC[C@]3(C)C(C)=CCC[C@@H]23)C1=O | 95.7 | 21 | 4.42 | Active | 3.9 | – | 0 | 92.6 | 13.8 | 0.3 | 4.77 | 13 | 7.3 | 85.3 | 0.1 | 0.6 | 13 | 4.46 | 0.1 | 0.3 | Activity [8]: inactive; Activity [24]: Toxic
4 | CC1=CCC[C@H]2[C@](C)(CC3=CC(=O)C=C(NCCc4ccccc4)C3=O)[C@@H](C)CC[C@]12C | 71.7 | 14 | 4.68 | Active | 28 | ≤ 1.5 | 1.2 | 53 | 41.3 | 0.2 | 4.64 | 18 | 42.3 | 58.1 | 0.1 | 0.4 | 6 | 4.96 | 3.5 | 0.2 | selectivity ratio [27]: <=1.5; selectivity ratio [11]: ≤ 1.5; Activity [24]: Toxic
